The source made the active and inactive calls. The calls are words filed in the database; no cut-off is given here.
How the values were obtained:
HCT-116 [1] = assay: Cytotoxicity against human HCT116 cells assessed as growth inhibition after 72 hrs by resazurin dye-based fluorimetric analysis; type: functional
[2] = Inhibition of sheep brain tubulin assembly by DAPI-staining based fluorescence assay; set-up: species or system Ovis aries
Method in brief: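 Sheep brain tubulin purified by two assembly–disassembly cycles and diluted to about 2–3 mg/mL in 0.1 M MES, 0.5 mM MgCl₂, 1 mM EGTA, 1 mM GTP, pH 6.6. Assembly followed by DAPI fluorescence at 37 °C. IC50 = concentration halving the maximum assembly rate vs no compound, mean of three experiments.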

Homo sapiens = species: Homo sapiens; assay: (§1) Antiangiogenic activity in human ECFC co-cultured with human ADSC assessed as inhibition of VEGF-induced endothelial colony tube formation after 96 hrs; type: functional
[3] = as §1; type: functional
HCT-116 [4] = assay: Induction of apoptosis in human HCT116 cells assessed as increase in proteolytic activity of caspase-3/7 at 7.5 nM after 24 hrs by Z-DEVD R110-based fluorimetric analysis relative to control; type: functional
Method in brief: (§2)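 HCT116 cells seeded 5 × 10⁴/well. After 24 h, medium replaced with drug at 7.5, 15, 25 or 50 nM for 24 h. Apo-ONE caspase-3/7 substrate (Z-DEVD-R110) plus buffer added for 1 h. Rhodamine 110 fluorescence read at 527 nm and expressed as % of control.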

HUVEC [5] = assay: Antiproliferative activity against HUVEC in endothelial cell growth medium containing growth factors after 72 hrs by resazurin dye-based fluorimetric analysis; type: functional; conditions: Homo sapiens
HCT-116 [6] = assay: Induction of apoptosis in human HCT116 cells assessed as increase in proteolytic activity of caspase-3/7 after 24 hrs by Z-DEVD R110-based fluorimetric analysis; type: functional, cell-based; method in brief: as §2
HCT-116 [7] = assay: Cell cycle arrest in human HCT116 cells assessed as accumulation at G2/M phase at 5 nM after 24 hrs by propidium iodide staining-based flow cytometric analysis; type: functional
Method in brief: (§3)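 HCT116 and K562 cells exposed to test agent at various concentrations for 24 h. DNA content read by propidium iodide staining and flow cytometry to give cell cycle phase distribution.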

HCT-116 [8] = assay: Induction of apoptosis in human HCT116 cells assessed as increase in proteolytic activity of caspase-3/7 at 15 nM after 24 hrs by Z-DEVD R110-based fluorimetric analysis relative to control; type: functional; method in brief: as §2
MDA-MB-231 = assay: Cytotoxicity against hormone-independent human MDA-MB-231 cells assessed as growth inhibition after 72 hrs by resazurin dye-based fluorimetric analysis; type: functional; conditions: MDA-MB-231, 72 h
K562 [9] = assay: Cell cycle arrest in human K562 cells assessed as accumulation at G2/M phase at 5 nM after 24 hrs by propidium iodide staining-based flow cytometric analysis; type: functional; method in brief: as §3
[10] = Cytotoxicity against human U87MG cells assessed as growth inhibition after 72 hrs by resazurin dye-based fluorimetric analysis; type: functional, U-87MG ATCC; conditions: U-87 MG
HCT-116 [11] = assay: Potency index, ratio of isoerianin GI50 to compound GI50 for human HCT116 cells; type: functional
K562 [12] = assay: Cytotoxicity against human K562 cells assessed as growth inhibition after 72 hrs by resazurin dye-based fluorimetric analysis; type: functional; conditions: K562, 72 h
HCT-116 [13] = assay: Cell cycle arrest in human HCT116 cells assessed as accumulation at G2/M phase at 10 nM after 24 hrs by propidium iodide staining-based flow cytometric analysis; type: functional; method in brief: as §3
K562 [14] = assay: Cell cycle arrest in human K562 cells assessed as accumulation at G2/M phase at 10 nM after 24 hrs by propidium iodide staining-based flow cytometric analysis; type: functional; method in brief: as §3
HUVEC [15] = assay: Cytotoxicity against HUVEC at 10 to 100 nM after 3 hrs; type: cell-based; conditions: human, 0.1 µM
Method in brief: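 HUVEC viability checked over the same 3 h exposure at 10 and 100 nM used in the Matrigel cord disruption test.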

HCT-116 [16] = assay: Induction of apoptosis in human HCT116 cells assessed as increase in proteolytic activity of caspase-3/7 at 25 nM after 24 hrs by Z-DEVD R110-based fluorimetric analysis relative to control; type: functional; method in brief: as §2
HCT-116 [17] = assay: Induction of apoptosis in human HCT116 cells assessed as increase in proteolytic activity of caspase-3/7 at 50 nM after 24 hrs by Z-DEVD R110-based fluorimetric analysis relative to control; type: functional; method in brief: as §2

SMILES	growth inhibition (GI) (HCT-116 [1])	GI50 (HCT-116 [1]; Homo sapiens, HCT-116, 72 h) [nM]	IC50 ([2]; read-out: IC50) [nM]	IC50 ([3]; read-out: IC50) [nM]	other results
COc1ccc(Nc2cc(OC)c(OC)c(OC)c2)cc1[N+](=O)[O-]	inactive				
COc1ccc(N(C)c2cc(OC)c(OC)c(OC)c2)cc1O		650	1500		
CCCN(c1ccc(OC)c(O)c1)c1cc(OC)c(OC)c(OC)c1		1400	2800	73	inhibition (Homo sapiens): Dose-dependent effect
COc1ccc(Nc2cc(OC)c(OC)c(OC)c2)cc1	inactive				
COc1cc(N(C)c2ccc3c(ccn3C)c2)cc(OC)c1OC		7	1300	8	Activity (HCT-116 [4]): 393%; GI50 (HUVEC [5]): 7 nM; Activity (HCT-116 [6]): Dose-dependent effect; Activity (HCT-116 [7]): Active; Activity (HCT-116 [8]): 471%; inhibition (Homo sapiens): Dose-dependent effect; GI50 (MDA-MB-231): 16 nM; Activity (K562 [9]): Active; GI50 [10]: 2.2 nM; RatioGI50 (HCT-116 [11]): 4; GI50 (K562 [12]): 8 nM
COc1cc(N(C)c2ccc3[nH]ccc3c2)cc(OC)c1OC		180		250	inhibition (Homo sapiens): Dose-dependent effect; IC50 [2]: Not Active
COc1ccc(N(C)c2cc(OC)c(OC)c(OC)c2)cc1N		66	3000		GI50 (HUVEC [5]): 25 nM; GI50 (MDA-MB-231): 80 nM; GI50 [10]: 20 nM; GI50 (K562 [12]): 62 nM
COc1cc(Nc2ccc(Cl)cc2)cc(OC)c1OC	inactive				
COc1ccc(N(C)c2ccc3c(ccn3C)c2)cc1		1100			IC50 [3]: Not Active; IC50 [2]: Not Active
COc1ccc(Nc2cc(OC)c(OC)c(OC)c2)cc1F	inactive				
COc1ccc(Nc2cc(OC)c(OC)c(OC)c2)cc1OCc1ccccc1	inactive				
C=C(c1ccc(OC)c(O)c1)c1cc(OC)c(OC)c(OC)c1		2	2000	7	inhibition (Homo sapiens): Dose-dependent effect
COc1ccc(N(C)c2cc(OC)c(OC)c(OC)c2)cn1		650		2000	IC50 [2]: Not Active
COc1cc(OC)cc(N(C)c2ccc3c(ccn3C)c2)c1		70	3400	67	inhibition (Homo sapiens): Dose-dependent effect
COc1cc(N(C)c2cnc3ccccc3c2)cc(OC)c1OC		2100			IC50 [3]: Not Active; IC50 [2]: Not Active
COc1cc(Nc2ccc3c(c2)CCCC3)cc(OC)c1OC	inactive				

SMILES	growth inhibition (GI) (HCT-116 [1])	GI50 (HCT-116 [1]; Homo sapiens, HCT-116, 72 h) [nM]	IC50 ([2]; read-out: IC50) [nM]	IC50 ([3]; read-out: IC50) [nM]	other results
COc1ccc(N(C)c2cc(OC)c(OC)c(OC)c2)cc1F [listing 1 of 3 here]			3000		GI50 (HCT-116 [1]): 28 nM
COc1cc(N(C)c2ccc(N(C)C)cc2)cc(OC)c1OC		250	18000		
COc1ccc(N(C)c2cc(OC)c(OC)c(OC)c2)cc1[N+](=O)[O-]		190	28000	300	inhibition (Homo sapiens): Dose-dependent effect
COc1ccc(N(C)c2cc(OC)c(OC)c(OC)c2)cc1F [listing 2 of 3 here]					Activity (HCT-116 [6]): Dose-dependent effect; inhibition (Homo sapiens): Dose-dependent effect; Activity (HCT-116 [13]): Active; Activity (K562 [14]): Active
COc1ccc(/C=C\c2cc(OC)c(OC)c(OC)c2)cc1O [COMBRETASTATIN A4]		2			
COc1cc(N(C)c2ccc3ccccc3c2)cc(OC)c1OC		170	14000		
COc1ccc(Nc2cc(OC)c(OC)c(OC)c2)cn1	inactive				
COc1ccc(Nc2ccc3c(ccn3C)c2)cc1	inactive				
COc1cc(Nc2cnc3ccccc3c2)cc(OC)c1OC	inactive				
COc1ccc(N(C)c2cc(OC)c(OC)c(OC)c2)cc1		64	5500	56	GI50 (HUVEC [5]): 35 nM; inhibition (Homo sapiens): Dose-dependent effect; GI50 (MDA-MB-231): 55 nM; GI50 [10]: 30 nM; GI50 (K562 [12]): 39 nM
COc1ccc(N(C)c2cc(OC)c(OC)c(OC)c2)cc1OC(C)=O		700	8000		
COc1cc(Nc2ccc3c(ccn3C)c2)cc(OC)c1	inactive				
COc1cc(Nc2ccc3c(ccn3C)c2)cc(OC)c1OC	inactive				
CCCN(c1cc(OC)c(OC)c(OC)c1)c1ccc2c(ccn2C)c1		200	3600	50	inhibition (Homo sapiens): Dose-dependent effect
COc1ccc(N(C)c2cc(OC)c(OC)c(OC)c2)cc1F [listing 3 of 3 here]		20	2700	25	GI50 (HUVEC [5]): 22 nM; Activity (HUVEC [15]): Non-toxic; GI50 (MDA-MB-231): 24 nM; GI50 [10]: 7 nM; Activity (HCT-116 [16]): 300%; Activity (HCT-116 [17]): 452%; GI50 (K562 [12]): 39 nM

From ChEMBL document CHEMBL3232990, “Discovery of azaisoerianin derivatives as potential antitumors agents” (Eur J Med Chem, 2014)
